Measured values reported in ChEMBL document CHEMBL1138564, “Microwave-induced synthesis and anti-microbial activities of 7,10,11,12-tetrahydrobenzo[c]acridin-8(9H)-one derivatives” (2009).

Experiments:
[1] = test system: Proteus vulgaris; test: Antimicrobial activity against Proteus vulgaris NCIM 2027 at 5 ug/disk after 24 hrs by disk diffusion method; format: functional; conditions: NCIM 2027, 24 h, read-out: DIZ
Procedure, shortened: (§1)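 Disc diffusion on Mueller–Hinton agar. 100 µl of bacterial suspension at 10⁸ CFU/ml is spread on the plate. Discs carry test compounds at two loadings, dissolved in DMSO; DMSO alone serves as negative control. Ofloxacin disc is the positive reference. Plates are incubated at 37 °C for 24 h, and the inhibition zone diameter is measured.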

[2] = test system: Rhodococcus corynebacterioides; test: Antimicrobial activity against Corynebacterium rubrum NCIM 2252 at 5 ug/disk after 24 hrs by disk diffusion method; format: functional; conditions: Rhodococcoides corynebacterioides, NCIM 2252, 24 h; read-out: DIZ; procedure, shortened: as §1
[3] = test system: Staphylococcus; test: Antimicrobial activity against Staphylococcus albus NCIM 2178 at 5 ug/disk after 24 hrs by disk diffusion method; format: functional; conditions: NCIM 2178, 24 h, read-out: DIZ
Procedure, shortened: (§2)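 Reference disc of ofloxacin at 5 µg/disc, used to check the sensitivity of each bacterial strain. 100 µl of inoculum at 10⁸ CFU/ml was spread on Mueller–Hinton agar and incubated at 37 °C for 24 h. The read-out was inhibition zone diameter.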

[4] = test system: Aliivibrio fischeri; test: Antimicrobial activity against Vibrio fischeri NCIM 2154 at 5 ug/disk after 24 hrs by disk diffusion method; format: functional; conditions: NCIM 2154, 24 h, read-out: DIZ; procedure, shortened: as §2
[5] = test system: Bacillus subtilis; test: Antimicrobial activity against Bacillus subtilis NCIM 2063 at 5 ug/disk after 24 hrs by disk diffusion method; format: functional; conditions: NCIM 2063, 24 h, read-out: DIZ; procedure, shortened: as §1
[6] = test system: Escherichia coli; test: Antimicrobial activity against Escherichia coli NCIM 2065 at 5 ug/disk after 24 hrs by disk diffusion method; format: functional; conditions: NCIM 2065, 24 h, read-out: DIZ; procedure, shortened: as §1
[7] = test system: Pseudomonas aeruginosa; test: Antimicrobial activity against Pseudomonas aeruginosa NCIM 2200 at 5 ug/disk after 24 hrs by disk diffusion method; format: functional; conditions: NCIM 2200, 24 h, read-out: DIZ; procedure, shortened: as §2
[8] = test system: Bacillus cereus; test: Antimicrobial activity against Bacillus cereus NCIM 2155 at 5 ug/disk after 24 hrs by disk diffusion method; format: functional; conditions: NCIM 2155, 24 h, read-out: DIZ; procedure, shortened: as §1
[9] = test system: Klebsiella aerogenes; test: Antimicrobial activity against Klebsiella aerogenes NCIM 2239 at 5 ug/disk after 24 hrs by disk diffusion method; format: functional; conditions: NCIM 2239, 24 h, read-out: DIZ; procedure, shortened: as §1
[10] = test system: Salmonella typhimurium; test: Antimicrobial activity against Salmonella Typhimurium NCIM 2501 at 5 ug/disk after 24 hrs by disk diffusion method; format: functional, Salmonella enterica subsp. enterica serovar Typhimurium; conditions: Salmonella enterica, NCIM 2501, 24 h; read-out: DIZ; procedure, shortened: as §2

CC1COc2c(N3CCN(C)CC3)c(F)cc3c(=O)c(C(=O)O)cn1c23 (stereo not given) [OFLOXACIN]
zone of inhibition at 5 µg/disc [1]: 19 mm
zone of inhibition at 5 µg/disc [2]: 25 mm
zone of inhibition at 5 µg/disc [3]: 21 mm
zone of inhibition at 5 µg/disc [4]: 27 mm
zone of inhibition at 5 µg/disc [5]: 24 mm
zone of inhibition at 5 µg/disc [6]: 23 mm
zone of inhibition at 5 µg/disc [7]: 22 mm
zone of inhibition at 5 µg/disc [8]: 19 mm
zone of inhibition at 5 µg/disc [9]: 24 mm
zone of inhibition at 5 µg/disc [10]: 21 mm
